B1: tRNA (parent)
chain: GUUCCGUUGGCGUAAUGGUAACGCGUCUCCCUCCUAAGGAGAAGACUGCGGGUUCGAGUCCCGUACGGAACG

Fewer inactive variants are shown than the library holds. Where only a bound is given, the exact number is not on record here.

In this data set the parent is B1. Kind of data set: yeast fitness relative to wild type (ratio to wild type); higher = fitter; tRNA-Arg(CCU), competitive growth, 37 C, YPD. Summed up: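 The tRNA-Arg(CCU) gene variants were made by chemical synthesis with a 3% per-site mutation rate at 69 sites and inserted at the native genomic locus of Saccharomyces cerevisiae. After pooling, the strains were competed in YPD at 37°C for 24 hours in six parallel replicates. Gene amplicons from the start population and each end population were read by 100-nucleotide paired-end sequencing, and Darwinian fitness relative to wild type was taken from genotype frequency changes. Genotypes needed ≥ 100 starting reads, and estimates < 0.5 were set to 0.5.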
For the variant GUUGCGUUGGCGUAAUGGUAACGCGUCUCCCUCCUAAGGAGAAGACUGCGGGUUCGACUCCCGUACGGAACG, the yeast fitness amounted to 1.1. Turning to GUUGCGUUGGCGUAAUGGUAACGCGUCUCCCUCCUAAGGAGAAGACUGCGGGUUCGAAUCCCGUACGGAACG, the yeast fitness was determined as 1.05. Turning to GUUGCGUAGGCAUAAUGGUAACGCGUCUCCCUCCUAAGGAGGAAACUGCGGGUUCGAGUCCCGCACGGAACG, the yeast fitness was no more than 0.5. As for GUUGCGUAGGCAUGAUGGUAACGCGUCUCCCUCCUAAGGAGAAGACUACGGGUUCGAGUCCCGUACGGCACG, the yeast fitness is no more than 0.5. Take GUUGCGUAGGCGUAAUGCUAACGCGUCUCCCACCUAAGGAGAAGACCGCGGGUCCGAGUCCCGUACGGAACG: the yeast fitness is no more than 0.5. Take GUUGCGUAGGCAUAAUGGUAACGCGUCUCCCUCCUAAGGAGAAGACUGCGGGUUCGGGUCCCGUACGGAACG: the yeast fitness is no more than 0.5. As for GUUGCGGUGCCGUAAUGGUAACGUGUCUACCUCCUAAGGAGAAGUGAGCAGGUUCGAGUCCCGGACGGAACG, the figure is no more than 0.5; as for GUUGCGGUGGCCUAAUGGUUACGCGUCUCCCACCUAAGGAGAAGACUGCGGGUUCGAGUCCCGUACGGAACG, no more than 0.5; as for GUUGCGUUGGCGUAAUGGUAACGCGUCUCCCUCCUAAGGAGAAGACUGCCGGUUGGAGUCCGGUACGGAACG, no more than 0.5. For GUUGCGAUAGUGUAAUGGUAACGCGUCUCGCUCCUAAGGAGAAGACUGCGGGUUCGAGUCCAGUACGGAACG, the yeast fitness worked out at 0.628.

GUUGCGUUGGCGUAAUGGUAACGCGUCUCCCUCCUAAGGAGAAGACUGCAGGUUUGAGUCCCGUACGGAACG: the yeast fitness was no more than 0.5. As for GUUGCGAUAGUGUAAUGGUAACGCGUCUCCCUCCUAAGGAGAAGACUGCGGGUUUGAGUCCCGUACGGAACG, the yeast fitness was no more than 0.5.

Take GUUGCGAUCGCGUAAUCGUAACGCGUCUCCCUCCUAAGGAGAAGACUACGGGUUCGAGUCCCGUACGGAACG: the yeast fitness is no more than 0.5. As for GUUGCGGUGGCCUAAUGGUAACGCGUCUCCCUCCUAAGGAGAAGACUGCGGGUUCGAGUCCCGUACGGAACG, the figure is no more than 0.5; as for GUUGCGAUGGCGUAAUGGUAACGCGACUCCCUCCUAAGGCGGAGACUGCGGGUUCGACUCCCGUACGAAACG, no more than 0.5. As to GUUGCGUCGGCGUAAUAGUAACGCGUGUCCCUCCUUAGGAGAAGACUGCGGGUUCGAGUCCGGUACGGAACG, the yeast fitness amounted to 0.607. As for GUUGCGCUGGCGGAAUGGUAACGCGUCUCCCUCCUAAGGAGAAGACUGCGGGUUCGAGUCCCGUACGGAACG, the figure is 0.537; as for GUUGCGUCGGCGUAGUGGUAACACGUCUCCCUCGUAAGGAGAAGACUGCGGGUUCGAGUCCCGUACAGAACG, no more than 0.5.

GUUGCGGUGGCCUAAUGGUUACGCGUCGCCCUCCUAAGGAGAAGACUGCGGGUUCGAGUCCCGUACGGAACG: the yeast fitness is no more than 0.5. For the variant GUUGCGCUGGUGUAAUGGUAAUGCGUCUCCCUCCGAAGGAGAAGACUGCGGGUUCGAGUCACGUACGGAACG, the yeast fitness is no more than 0.5. With GUUGCGGUGGCCUAAUGGUUACGCGUCUCCCUCCUAAGGAGAAGACUGCGGGUUCGAGUCCCGUACGGAACG, the yeast fitness is no more than 0.5. Turning to GUUGCGUCGGCGUAAUGGUAACGCGUCUCCCUCCUAAGGAGAAGACUGAGGGUUCGAGUCCCGUACGGAACG, the yeast fitness is no more than 0.5.

As for GUUGCGGUGGCGGAAUGGUUACGCGUCUCCAUCGUAAGGAGCAGACUGCGGGUUCGAGUCCCGUACGGAACG, the yeast fitness is no more than 0.5.

For GUUGCGCUGGCGUAAUGGUAACGCGUAUCCCUCCUAAGGAGAUGACUGCGGGUUCGAGGCCCGUACGGAACG, the yeast fitness is no more than 0.5. In the case of GUUGCGGUGGCGUAAUGGUAACGCGUCUCCCUCAUAAGGAGAAGACUGCGGGUUCGAGUCCCGUACGGAACG, the yeast fitness is no more than 0.5. Consider GUUGCGGUGCCGUAAUGGUAACGCGUCUCCCUCCUAACGAGAAGACUGGGGGUUCGAGUCCCGUACGGCACG, for which the yeast fitness was no more than 0.5. As for GUUGCGUAGGCAUAAUGGUAAUGCGUCUCCCUCCUAAGGAGAAGACUACGGGUUCGAGUCCCGUACGGCACG, the figure is 0.522; as for GUUGCGUAGGCAUAAUGGUAACGCGUCUCCCUCCUAAGGAGAAGACUACGGGUUCGAGUCCCGUACGGCUCG, 0.561.

As for GUUGCGUAGGCGUAAUGCUAACGCGUCUCCCACCUAAGGAGAAGACCGCGGGUUCGAGUCCCGUACGGAACG, the yeast fitness came to 0.574. As for GUUGCGGUAGCGUAAUGGUGAAGCGUCUCCCUCCUAAGGAAAAGACUGCGGGUUCGAGUCCCGUACGGCACG, the figure is no more than 0.5. As for GUUGCGUUGGCGUAAUGGUAACGCGUCUCCCUCCUAAGGAGAAGACUGCGGGUUCGAGUCCCCUACGGAACG, the figure is 0.622; as for GUUGCGUUGGCGUAAUGGUAACGCGUCUCCCUCCUAAGGAGAAGACUCCGGGUUCGAGUCCCGUACCGAACG, 0.542; as for GUUGCGAUGCCGUAAUGGUCACGCGUCUCCCUCCUAAGGAGAAGACUGCGGGUUCGAGUCCCGUACUGAACG, 0.527.

For GUUGCGUUGGCGUAAUGGUAACGCGUCUCCCUCCUAAGGAGAAGACUGCGGGUUCGAAUCCCGAACGGAACG, the yeast fitness is no more than 0.5. For GUUGCGAUGGCGUAAUGGCCACGCGUCUCCCUCCUAAGGAGAAGACUGCGGGCUCGAGUCCCGUACGGAACG, the yeast fitness was no more than 0.5. As for GUUGCGGUGGCGUAAUGGUAACGCGUCUCCCUCCUAAGGAGAAGACUGCGGGUUCGAGUCCCGUACGGAACG, the yeast fitness turned out to be 0.642. Regarding GUUGCGUCGGCGUAAUGGUAGCGCGUCUCCCUCCUAAGGAGAAGACUGCGGGUUCGAGUCCCGUACGGAACG, the yeast fitness worked out at 0.605. As for GUUGCGUUGGCGUAAUGGUAACGCGUCUCCCUCCUAAGGAGAAGACUGCGGGUUCCAGUCCCGUACGGAACG, the figure is 0.699; as for GUUGCGGUGGCCUAAUGGUUACGCGUCUCCCUCCUAAGGAGAAGACUGUGGGUAUGAGUCCCGUACGGACCG, no more than 0.5.

GUUGCGGUGGCGUAAUGGUAACGCGUCUCCCUCCUAAGGAGAAGACUGCGGGUUCGAGGCCCCUACGGAACG: the yeast fitness was no more than 0.5. In the case of GUUGCGUCGGCGUAAUGGUAACGCGUCGCCCUCCUAAGGAGAAGACUGAGGGUUCGAGUCCGGUACGGAACG, the yeast fitness is no more than 0.5. As to GUUGCGAUGCCGUAAUGGUCACGCGUCUCCCUCCUAAGGAGAAGACUGCGGGUUCGAGUCCCGUACGGAACG, the yeast fitness is no more than 0.5. On to GUUGCGAUGGCGUAAUGGUAACGCGACUCCCUCCUAAGGCGGAGACUGCGGGUUCGACUCCCGUACGGAACG, for which the yeast fitness is no more than 0.5.

In the case of GUUGCGUAGGCAUAAUGGUAACGCGUCUCCCUCCUAAGGAGAAGACUGCGGGUUCGAGUCCCGUACGGAACG, the yeast fitness is 0.6.

As for GUUGCGAUGCCGUAAUGGUCACGCGUCUCCCUCCUAAGGAGAAGAGUGCGGGUUCGAGUCCCGUACGGAACG, the yeast fitness is no more than 0.5. As for GUUGCGUUGGCGUAAUGGUAACGCGUCUCCCUCCUAAGGAGAAGACUGCGGGUUCGAAUCCCGUACUGCACG, the yeast fitness worked out at 0.542. As for GUUGCGAUGGCGUAAUGGUAAUGCGUCUCCCUCCUAAGGAGAAGACUGCGGGUUCGAGUCCCGUAAGGAACG, the figure is no more than 0.5.

As to GUUGCGUCGGCGUAAUGGUAACGCAUCUCCCUCCUAAGGAGUAGACUGCGGGUUCGAGUCCCGUACGGAUCG, the yeast fitness is no more than 0.5. For GUUGCGUAGGCAUAAUGGUAACGCGUCUCCCUCCGAAGGAGAAGACUGCGGGUUCGAGUCCCGUACGGAACG, the yeast fitness is no more than 0.5. As for GUUGCGAUGGCGUAAUGGUAACGCGUCUCCCUCCUAAGGAGAAGACUGCGGGUUCGAGACCCGUACGGAACG, the yeast fitness was found to be 0.621. Regarding GUUGCGUCGGCGUAAUGGUAACGGGUCUCCCUCCUAAGGAGCAGACUGCGGGUUCGAGUCGCGUACGGAACG, the yeast fitness is no more than 0.5. As for GUUGCGCUGGCGUAAUGGUAACGUGUCUCCCUCCUAAGGAGAAGACUGCGGGUUCGAGUCCCGUGCGGAACG, the yeast fitness amounted to 0.857. Take GUUGCGUCGGCGUACUGGUAACGCGUCUCCAUCCUUCGGAGAAGACUGCGGGUUCGAGUACCGUGCGGGACG: the yeast fitness is no more than 0.5. With GUUGCGUUGGCGUAAUGGUAACGCGUCUCCCUCCUAAGGAGAAGACUGCGGCUUCGCGUCCCCUACGGAACG, the yeast fitness was no more than 0.5. GUUGCGCUGGCGUAAUGGUAAUGCGUCUCCCUCCGAAGGAGAAGACUGCGGGUUCGAGUCACGUACGGAACG: the yeast fitness was no more than 0.5.

As for GUUGCGUCGGCGUAAAGGUACCGGGUCUCCCUCCUAUGGAGAAGACUGUGGGUUUGAGUCCCGUACGGAACG, the yeast fitness was no more than 0.5. With GUUGCGUCGGGGUAAUGGUAACGCGUCUCCCUCCUAAGGAGAAGAUUGCGGGUUCGAGUCCCGUACGGAACG, the yeast fitness was no more than 0.5.

With GUUGCGUGGGCGUAAUGGUACCGCGUCUCCCUCCUAAGGAGAAGACUGCGGGUUCGAGUCCCGUACGGAACG, the yeast fitness was no more than 0.5. Regarding GUUGCGGUGGCGUAAUGGUAACGCGUCUCCUUCCUAAGGAGAAGACUGCGGGUUCGAGUCCCGUUCGGAACG, the yeast fitness was no more than 0.5. Take GUUGCGUUGGCGUAAUGGUAACGCGUCUCCCUCCUAAGGAGAAGACUGCGGGUUCGAGUCCCGUACAGAGCG: the yeast fitness stood at 0.665. In the case of GUUGCGUUGGCGUAAUGGUAACGCGUCUCCCUCCUAAGGAGAAGACUGCGCGUUCGAGUCCCGUACGGAACG, the yeast fitness turned out to be 0.647. Take GUUGCGGUGGCGUAAUGGUACCGCGUCUCCCUCCUAAGGAGAAGACUGCGGGUUCGAGUCCCGUACGGAACG: the yeast fitness was no more than 0.5. GUUGCGGUGGCGUAAUGGUAACGCGUCUCCCUCCUAAGGAGAAGACUGCGGGUUCGAGUCCCGUGCGGAACG: the yeast fitness was 0.622.

Take GUUGCGCUGGCGUCAUGGUAACGCGUCUCUCUCCUAAGGUGAAGACUGUGGGUUCGAGUCCCGUACGGAACG: the yeast fitness is no more than 0.5. As to GUUGCGUCGGCGUAAUGGUAACGCGUCUCCCUCCUAAGGAGAAGACAGCGGGUUCGAGUCCCGUACGGAACG, the yeast fitness is no more than 0.5. As for GUUGCGGUGGCGUAAUGGUAACGCGUCUCCCUCCUAAGGAGAAGACUGCGGGUUCGAGUACUGUACGCAACG, the figure is no more than 0.5. As for GUUGCGAUGGCGUAAUGGUAACGCGUCUCCGUCCUAAGGAGAAGACUGCGGGUUCGAGACCCGUACGGAACG, the figure is no more than 0.5; as for GUUGCGUUGGCGUAAUGGUAACGCGUCUCCCUCCUAAGGAGAAGACUGCCGGUUCGAGUCUCGUACGGAACG, 0.52; as for GUUGCGUUGGCGUAAUGGUAACGCGUCUCCCUCCUAAGGAGAAGACUGCGGGUUCGAGUCCCGUACAGCACG, no more than 0.5.

As to GUUGCGUAGGCGUAAUGGUAAUGCGUCUCCCUCCUAAGGAGAAGAGUGCGGGUUCGAGUCCCAUACGGAACG, the yeast fitness was no more than 0.5. As for GUUGCGGUGGCCUAAUGGUUACGCGUCUCCCUCAUAAGGACAAGCCAGCGGGUUAGAGUCCCGUACGGAACG, the figure is no more than 0.5.

GUUGCGCUGGCGUAAUGGUAACGCGUCUCCCUCCUAAGGAACAGACUGCCGGUUCGAGUCCCGUACGGAGCG: the yeast fitness was no more than 0.5. For GUUGCGUCGGCGUAAUGGUAACGGGUCUCCCUCCUAAGGAGCAGACUGCGGGUUCGAGUCCCGUACAGAACG, the yeast fitness is 0.558.

With GUUGCGUAGGGGUAAUGGUAACGCGUCUCCCUCCUAAGGAGUAGACUGCGGGUUCGAGUCCCGCACGCAACG, the yeast fitness was no more than 0.5.

Take GUUGCGUCGGCGUAAAGGUACCGGGUCUCCCUCCUAUGGAGAAGACUGCGGGUUUGAGUCCCGUACGGAACG: the yeast fitness is no more than 0.5.

Source of the values: the RNAGym collection of RNA variant scans (doi:10.1126/science.aae0568).
